Reference: paper PMC9773939 (ACS Omega, 2022)

Test system: not listed separately
Assay: Solubility, qualitative remarks
Type: physicochemical
Conditions: qualitative remark

Row | Compound | solubility in culture
1 | NNc1nc(-c2ccc(Cl)cc2)nc2ccccc12 [3c, (Z)-1-(2-(4-chlorophenyl)quinazolin-4(3H)-ylidene)hydrazine] | appreciable solubility

Test system: promastigotes of L. infantum
Assay: not given
Type: cell-based
Conditions: presence vs absence of D,L-folic acid
Summary of the method: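 L. infantum promastigotes were treated with test compound with or without D,L-folic acid, following the promastigote MTT viability protocol (72 h, 25 °C, formazan read at 570 nm). IC50 was determined in each condition and compared.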

Row | Compound | change of IC50 on addition of folic acid (FA)
2 | CCCCCCCCCCCCCCCCOP(=O)([O-])OCC[N+](C)(C)C [miltefosine, reference compound] | not affected
3 | NNc1nc(-c2ccc(Cl)cc2)nc2ccccc12 [3c, (Z)-1-(2-(4-chlorophenyl)quinazolin-4(3H)-ylidene)hydrazine] | modest increase in IC50

Test system: not listed separately
Assay: Cytotoxicity on J774.1A macrophages
Type: cell-based
Conditions: mouse, J774.1A macrophages, J774.1A macrophage, CC50, 48 h, MTT
Summary of the method: (§1)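 Peritoneal or J774.1A macrophages were grown in DMEM with 10% heat-inactivated FBS, L-glutamine and penicillin/streptomycin. Cells were seeded at 5 × 10^4 cells/well for 24 h at 37 °C, 5% CO2, then given test compound at 10–100 μM (from 25,000 μM DMSO stock) for 48 h. MTT (0.4 mg/mL, 4 h, 37 °C) was dissolved in DMSO and read at 570 nm. Cytotoxicity was expressed relative to negative controls. At least three experiments.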

Row | Compound | CC50 at 48 h [µM]
4 | CCCCCCCCCCCCCCCCOP(=O)([O-])OCC[N+](C)(C)C [miltefosine, reference compound] | 72.3 ± 3.45
5 | Cc1ccc(-c2nc3ccccc3/c(=N/N)[nH]2)cc1 [3e, (Z)-1-(2-(4-Methylphenyl)quinazolin-4(3H)-ylidene)hydrazine] | 115 ± 5.43
6 | NNc1nc(-c2ccc(Cl)cc2)nc2ccccc12 [3c, (Z)-1-(2-(4-chlorophenyl)quinazolin-4(3H)-ylidene)hydrazine] | 105 ± 5.66

Test system: J774.1A macrophages
Assay: Cytotoxicity on J774.1A macrophages
Type: cell-based
Conditions: read-out: J774.1A macrophage, CC50; 48 h, MTT
Summary of the method: as §1

Row | Compound | CC50 [µM]
7 | NNc1nc(-c2ccccc2)nc2ccccc12 [3a, (Z)-1-(2-phenylquinazolin-4(3H)-ylidene)hydrazine] | 90.2 ± 4.32

Test system: promastigotes of L. infantum
Assay: In vitro growth inhibition of L. infantum promastigotes
Type: cell-based, Leishmania infantum (MHOM MA67I7MAP263)
Conditions: Leishmania infantum, 72 h, read-out: promastigote, IC50 L. infantum
Summary of the method: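 L. infantum MHOM MA67I7MAP263 promastigotes at 2 × 10^6 parasites/mL were exposed to 0.5–25 μM test compound for 72 h at 25 °C. Dilutions came from a 3000 μM DMSO stock, with final DMSO ≤1%. MTT (0.4 mg/mL) was added for 4 h at 37 °C, formazan was dissolved in DMSO and read at 570 nm. Inhibition was calculated against untreated controls. At least three experiments, mean ± SD.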

Row | Compound | IC50 [µM]
8 | NNc1nc(-c2ccccc2)nc2ccccc12 [3a, (Z)-1-(2-phenylquinazolin-4(3H)-ylidene)hydrazine] | 12.7 ± 0.74
9 | CCCCCCCCCCCCCCCCOP(=O)([O-])OCC[N+](C)(C)C [miltefosine, reference compound] | 10.6 ± 0.46
10 | Cc1ccc(-c2nc3ccccc3/c(=N/N)[nH]2)cc1 [3e, (Z)-1-(2-(4-Methylphenyl)quinazolin-4(3H)-ylidene)hydrazine] | 1.2 ± 0.08
11 | NNc1nc(-c2ccc(Cl)cc2)nc2ccccc12 [3c, (Z)-1-(2-(4-chlorophenyl)quinazolin-4(3H)-ylidene)hydrazine] | 1.56 ± 0.09

Test system: Salmonella typhimurium TA 98 strain
Assay: Mutagenicity Ames test
Type: cell-based
Conditions: dose 27.9 μg/plate

Row | Compound | revertants number
12 | NNc1nc(-c2ccc(Cl)cc2)nc2ccccc12 [3c, (Z)-1-(2-(4-chlorophenyl)quinazolin-4(3H)-ylidene)hydrazine] | 8.0 ± 2.0

Same assay, conditions: dose 37.2 μg/plate

Row | Compound | revertants number
13 | NNc1nc(-c2ccc(Cl)cc2)nc2ccccc12 [3c, (Z)-1-(2-(4-chlorophenyl)quinazolin-4(3H)-ylidene)hydrazine] | 4.5 ± 2.0

Same assay, conditions: dose 55.8 μg/plate

Row | Compound | revertants number
14 | NNc1nc(-c2ccc(Cl)cc2)nc2ccccc12 [3c, (Z)-1-(2-(4-chlorophenyl)quinazolin-4(3H)-ylidene)hydrazine] | 5.0 ± 0.5

Same assay, conditions: dose 111.7 μg/plate

Row | Compound | revertants number
15 | NNc1nc(-c2ccc(Cl)cc2)nc2ccccc12 [3c, (Z)-1-(2-(4-chlorophenyl)quinazolin-4(3H)-ylidene)hydrazine] | 8.0 ± 1.0

Same assay, conditions: dose 335.0 μg/plate

Row | Compound | revertants number
16 | NNc1nc(-c2ccc(Cl)cc2)nc2ccccc12 [3c, (Z)-1-(2-(4-chlorophenyl)quinazolin-4(3H)-ylidene)hydrazine] | 9.5 ± 0.5

Test system: promastigotes of L. infantum
Assay: Effect of metal cations on IC50 on L. infantum promastigotes
Type: cell-based
Conditions: Leishmania parasites, metal cation at 1 μM
Summary of the method: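 L. infantum promastigotes were treated with test compound alone or with a metal cation (Fe3+, Cu2+ or Zn2+) at 1 μM, following the promastigote MTT viability protocol. IC50 was determined with and without the cation and compared.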

Row | Compound | change of IC50 in the presence of Cu2+
17 | Cc1ccc(-c2nc3ccccc3/c(=N/N)[nH]2)cc1 [3e, (Z)-1-(2-(4-Methylphenyl)quinazolin-4(3H)-ylidene)hydrazine] | increase in IC50 values
18 | NNc1nc(-c2ccc(Cl)cc2)nc2ccccc12 [3c, (Z)-1-(2-(4-chlorophenyl)quinazolin-4(3H)-ylidene)hydrazine] | increase in IC50 values

Test system: not listed separately
Assay: Cytotoxicity on primary peritoneal macrophages
Type: cell-based, mouse
Conditions: mouse, primary peritoneal macrophages, peritoneal macrophage, CC50, 48 h, MTT
Summary of the method: as §1

Row | Compound | CC50 at 48 h [µM]
19 | CCCCCCCCCCCCCCCCOP(=O)([O-])OCC[N+](C)(C)C [miltefosine, reference compound] | 67.8 ± 3.11
20 | Cc1ccc(-c2nc3ccccc3/c(=N/N)[nH]2)cc1 [3e, (Z)-1-(2-(4-Methylphenyl)quinazolin-4(3H)-ylidene)hydrazine] | 84.8 ± 3.67
21 | NNc1nc(-c2ccc(Cl)cc2)nc2ccccc12 [3c, (Z)-1-(2-(4-chlorophenyl)quinazolin-4(3H)-ylidene)hydrazine] | 89.9 ± 3.77

Test system: peritoneal macrophages
Assay: Cytotoxicity on primary peritoneal macrophages
Type: cell-based, mouse
Conditions: read-out: peritoneal macrophage, CC50; 48 h, MTT
Summary of the method: as §1

Row | Compound | CC50 [µM]
22 | NNc1nc(-c2ccccc2)nc2ccccc12 [3a, (Z)-1-(2-phenylquinazolin-4(3H)-ylidene)hydrazine] | 61 ± 2.34

Test system: T. cruzi epimastigotes
Assay: Nitrite concentration by Griess test, T. cruzi epimastigote culture
Type: cell-based
Conditions: 5 days, 25, 50 and 100 μM
Summary of the method: (§2)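 L. infantum promastigote or T. cruzi epimastigote cultures (5 × 10^6 parasites/well) were incubated 5 days with test compound at 25, 50 and 100 μM, with untreated wells as controls. Supernatants were mixed with 1% sulfanilamide in 50% acetic acid, then after 15 min with 1% N-naphthylethylenediamine in 50% acetic acid, and read at 540 nm. Nitrite (μM) was taken from a sodium nitrite standard curve (detection limit 1.56 μM). Run in triplicate.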

Row | Compound | nitrite ion production (Griess test)
23 | NNc1nc(-c2ccc(Cl)cc2)nc2ccccc12 [3c, (Z)-1-(2-(4-chlorophenyl)quinazolin-4(3H)-ylidene)hydrazine] | appreciable amount of nitrite ion in sub-micromolar ranges

Test system: promastigotes of L. braziliensis
Assay: In vitro growth inhibition of L. braziliensis promastigotes
Type: cell-based, Leishmania (V) braziliensis (MHOM/BR/75/M2903)
Conditions: Leishmania braziliensis, read-out: promastigote, IC50 L. braziliensis

Row | Compound | IC50 [µM]
24 | NNc1nc(-c2ccccc2)nc2ccccc12 [3a, (Z)-1-(2-phenylquinazolin-4(3H)-ylidene)hydrazine] | 4.53 ± 0.23
25 | CCCCCCCCCCCCCCCCOP(=O)([O-])OCC[N+](C)(C)C [miltefosine, reference compound] | 8.78 ± 0.41
26 | Cc1ccc(-c2nc3ccccc3/c(=N/N)[nH]2)cc1 [3e, (Z)-1-(2-(4-Methylphenyl)quinazolin-4(3H)-ylidene)hydrazine] | 10.1 ± 0.48
27 | NNc1nc(-c2ccc(Cl)cc2)nc2ccccc12 [3c, (Z)-1-(2-(4-chlorophenyl)quinazolin-4(3H)-ylidene)hydrazine] | 5.12 ± 0.32

Test system: epimastigotes of T. cruzi
Assay: Antifolate activity: IC50 on T. cruzi epimastigotes with and without folic acid
Type: cell-based
Conditions: presence vs absence of D,L-folic acid
Summary of the method: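 T. cruzi epimastigotes were treated with test compound with or without D,L-folic acid, following the epimastigote turbidimetric viability protocol (120 h, 25 °C, A595). IC50 was determined in each condition and compared.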

Row | Compound | change of IC50 on addition of folic acid (FA)
28 | Cc1ccc(-c2nc3ccccc3/c(=N/N)[nH]2)cc1 [3e, (Z)-1-(2-(4-Methylphenyl)quinazolin-4(3H)-ylidene)hydrazine] | Increasing IC50 values by about twofold
29 | NNc1nc(-c2ccc(Cl)cc2)nc2ccccc12 [3c, (Z)-1-(2-(4-chlorophenyl)quinazolin-4(3H)-ylidene)hydrazine] | Increasing IC50 values by about twofold

Test system: amastigotes of L. braziliensis
Assay: Ex vivo antiamastigote activity of L. braziliensis
Type: cell-based, L. braziliensis (MHOM/BZ/82/M2903)
Conditions: CC50 (peritoneal macrophage) / IC50 (amastigotes of L. braziliensis)
Summary of the method: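 L. braziliensis MHOM/BZ/82/M2903 amastigotes were taken from footpad lesions of infected BALB/c mice. Macrophages were removed by brief centrifugation (3000 rpm, 2–3 min). Amastigotes were kept at 37 °C, pH 5.5, in supplemented M199 with 10% FCS. At 2 × 10^6/mL they were exposed to 1.0–50.0 μM test compound (controls 1% DMSO). At 48 h parasites were counted in a Neubauer chamber against untreated controls. S.I. = peritoneal macrophage CC50 / amastigote IC50.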

Row | Compound | S.I.Leishmania (selectivity index)
30 | NNc1nc(-c2ccccc2)nc2ccccc12 [3a, (Z)-1-(2-phenylquinazolin-4(3H)-ylidene)hydrazine] | 7.4
31 | CCCCCCCCCCCCCCCCOP(=O)([O-])OCC[N+](C)(C)C [miltefosine, reference compound] | 3.2
32 | Cc1ccc(-c2nc3ccccc3/c(=N/N)[nH]2)cc1 [3e, (Z)-1-(2-(4-Methylphenyl)quinazolin-4(3H)-ylidene)hydrazine] | 6.1

Same assay, conditions: Leishmania braziliensis, 48 h, read-out: amastigote, IC50 L. braziliensis

Row | Compound | IC50 [µM]
33 | NNc1nc(-c2ccccc2)nc2ccccc12 [3a, (Z)-1-(2-phenylquinazolin-4(3H)-ylidene)hydrazine] | 8.26 ± 0.45
34 | CCCCCCCCCCCCCCCCOP(=O)([O-])OCC[N+](C)(C)C [miltefosine, reference compound] | 21.2 ± 1.13
35 | Cc1ccc(-c2nc3ccccc3/c(=N/N)[nH]2)cc1 [3e, (Z)-1-(2-(4-Methylphenyl)quinazolin-4(3H)-ylidene)hydrazine] | 14 ± 0.89
36 | NNc1nc(-c2ccc(Cl)cc2)nc2ccccc12 [3c, (Z)-1-(2-(4-chlorophenyl)quinazolin-4(3H)-ylidene)hydrazine] | 8.96 ± 0.53

Test system: epimastigotes of T. cruzi
Assay: In vitro anti-T. cruzi evaluation on epimastigotes
Type: cell-based, T. cruzi (CL Brener clone)
Conditions: CC50 (J774.1A) / IC50 of epimastigotes (T. cruzi)
Summary of the method: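 Turbidity (A595) was read at day 0 and day 5. PGI was calculated relative to untreated controls, with single-point PGI at 25 μM. IC50 is the concentration […]. At least three experiments.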

Row | Compound | S.I.T.cruzi (selectivity index), column epimastigote, IC50 (μM) T. cruzi (S.I.T.cruzi)
37 | NNc1nc(-c2ccccc2)nc2ccccc12 [3a, (Z)-1-(2-phenylquinazolin-4(3H)-ylidene)hydrazine] | <3.6
38 | Cc1ccc(-c2nc3ccccc3/c(=N/N)[nH]2)cc1 [3e, (Z)-1-(2-(4-Methylphenyl)quinazolin-4(3H)-ylidene)hydrazine] | 6.4
39 | NNc1nc(-c2ccc(Cl)cc2)nc2ccccc12 [3c, (Z)-1-(2-(4-chlorophenyl)quinazolin-4(3H)-ylidene)hydrazine] | 9.1

Same assay, conditions: Trypanosoma cruzi, 120 h, read-out: epimastigote, IC50 T. cruzi

Row | Compound | IC50 [µM]
40 | NNc1nc(-c2ccccc2)nc2ccccc12 [3a, (Z)-1-(2-phenylquinazolin-4(3H)-ylidene)hydrazine] | > 25
41 | Cc1ccc(-c2nc3ccccc3/c(=N/N)[nH]2)cc1 [3e, (Z)-1-(2-(4-Methylphenyl)quinazolin-4(3H)-ylidene)hydrazine] | 18 ± 1.11
42 | NNc1nc(-c2ccc(Cl)cc2)nc2ccccc12 [3c, (Z)-1-(2-(4-chlorophenyl)quinazolin-4(3H)-ylidene)hydrazine] | 11.5 ± 0.49

Test system: not listed separately
Assay: Oxidative decomposition followed by NMR
Type: physicochemical
Conditions: 2 weeks of incubation with H2O2

Row | Compound | decomposition under oxidative conditions
43 | NNc1nc(-c2ccc(Cl)cc2)nc2ccccc12 [3c, (Z)-1-(2-(4-chlorophenyl)quinazolin-4(3H)-ylidene)hydrazine] | decomposed in at least three additional products

Test system: L. infantum promastigotes
Assay: Nitrite concentration by Griess test, L. infantum promastigote culture
Type: cell-based
Conditions: 5 days, 25, 50 and 100 μM
Summary of the method: as §2

Row | Compound | nitrite ion production (Griess test)
44 | NNc1nc(-c2ccc(Cl)cc2)nc2ccccc12 [3c, (Z)-1-(2-(4-chlorophenyl)quinazolin-4(3H)-ylidene)hydrazine] | appreciable amount of nitrite ion in sub-micromolar ranges
